ChEMBL document CHEMBL1122581, “Antiviral activity of C-5 substituted tubercidin analogues” (1984)
Converted amounts (≈) assume the structure as drawn.

Legend:
Assay type in all cases: functional
Sindbis virus = test: Concentration required to reduce sindbis virus induced cytopathogenicity by 50% in vero cell cultures.
Human alphaherpesvirus 1 = test: Concentration required to reduce HSV-1 (KOS) induced cytopathogenicity by 50% in primary rabbit kidney cell cultures.
[1] = tested on: Vesicular stomatitis virus; test: Concentration required to reduce vesicular stomatitis virus induced cytopathogenicity by 50% in HeLa cell cultures.
L1210 = test: Dose required to inhibit proliferation of L-1210 Cells by 50%; conditions: Mus musculus, read-out: ID50 (the source's name)
Procedure, shortened: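 Inhibition of proliferation of murine leukemia L-1210 cells in exponential growth phase. ID50 is the dose inhibiting cell proliferation by 50%, given plus or minus standard deviation.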

Coxsackievirus B4 [2] = test: Concentration required to reduce coxsackie virus B4 induced cytopathogenicity by 50% in vero cell cultures.; conditions: Enterovirus B
[3] = tested on: Vesicular stomatitis virus; test: Concentration required to reduce vesicular stomatitis virus induced cytopathogenicity by 50% in primary rabbit kidney cell cultures.
Vero = test: Concentration required to cause a microscopically detectable alteration in cell morphology in vero cell cultures.; conditions: Chlorocebus sabaeus, read-out: Min cytotoxic concentration
Procedure, shortened: (§1)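 Uninfected cell monolayers were run in parallel with the antiviral assays and exposed to compound for the same period as the infected cultures. The end point was the lowest concentration giving a microscopically detectable disruption of normal cell morphology.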

Poliovirus 1 = test: Concentration required to reduce polio virus type 1 induced cytopathogenicity by 50% in HeLa cell cultures.; conditions: Enterovirus C
Human alphaherpesvirus 2 = test: Concentration required to reduce HSV-2 (G) induced cytopathogenicity by 50% in primary rabbit kidney cell cultures.
[4] = tested on: Mammalian orthoreovirus 1; test: Concentration required to reduce reovirus type 1 induced cytopathogenicity by 50% in vero cell cultures.
Human respirovirus 3 = test: Concentration required to reduce parainfluenza virus type 3 induced cytopathogenicity by 50% in vero cell cultures.
HeLa = test: Concentration required to cause a microscopically detectable alteration in cell morphology in HeLa cell cultures.; conditions: Homo sapiens, read-out: Min cytotoxic concentration; procedure, shortened: as §1
Oryctolagus cuniculus = species on record: Oryctolagus cuniculus; test: Concentration required to cause a microscopically detectable alteration in cell morphology in primary rabbit kidney cell cultures.; conditions: read-out: Min cytotoxic concentration; procedure, shortened: as §1
Coxsackievirus B4 [5] = test: Concentration required to reduce coxsackie virus 4 induced cytopathogenicity by 50% in HeLa cell cultures.; conditions: Enterovirus B

SMILES	MIC (Sindbis virus)	MIC (Human alphaherpesvirus 1)	MIC [1]	IC50 (L1210)	MIC (Coxsackievirus B4 [2])	MIC [3]	MCC (Vero)	MIC (Poliovirus 1)	MIC (Human alphaherpesvirus 2)	MIC [4]	MIC (Human respirovirus 3)	MCC (HeLa)	MCC (Oryctolagus cuniculus)	MIC (Coxsackievirus B4 [5])
C/C=C/Cc1cn(C2O[C@H](CO)[C@@H](O)[C@H]2O)c2ncnc(N)c12 (some centres undefined)	> 40 mg/L	20 mg/L (≈ 62.4 µM)	0.07 mg/L (≈ 0.219 µM)	0.63 mg/L (≈ 1.97 µM)	2 mg/L (≈ 6.24 µM)	> 40 mg/L	100 µg/mL	0.2 mg/L (≈ 0.624 µM)	150 mg/L (≈ 468 µM)	2 mg/L (≈ 6.24 µM)	> 1 mg/L	1 µg/mL	200 µg/mL	0.2 mg/L (≈ 0.624 µM)
CCCCc1cn(C2O[C@H](CO)[C@@H](O)[C@H]2O)c2ncnc(N)c12 (some centres undefined)	> 40 mg/L	> 40 mg/L	> 40 mg/L	81.6 mg/L (≈ 253 µM)	> 40 mg/L	> 40 mg/L	> 100 µg/mL	> 40 mg/L	> 40 mg/L	> 40 mg/L	20 mg/L (≈ 62 µM)	> 40 µg/mL	40 µg/mL	> 40 mg/L
Nc1ncnc2c1c(Br)cn2[C@@H]1O[C@H](CO)[C@@H](O)[C@H]1O	> 0.4 mg/L	> 1 mg/L	> 0.4 mg/L	0.587 mg/L (≈ 1.7 µM)	> 0.4 mg/L	> 1 mg/L	0.4 µg/mL	> 0.4 mg/L	> 1 mg/L	> 0.4 mg/L	> 0.4 mg/L	1 µg/mL	1 µg/mL	> 0.4 mg/L
Nc1nccc2c1ncn2[C@@H]1C[C@H](CO)[C@H](O)C1O (some centres undefined)	20 mg/L (≈ 75.7 µM)	> 400 mg/L	0.7 mg/L (≈ 2.65 µM)	–	2 mg/L (≈ 7.57 µM)	0.07 mg/L (≈ 0.265 µM)	> 100 µg/mL	> 400 mg/L	300 mg/L (≈ 1140 µM)	2 mg/L (≈ 7.57 µM)	2 mg/L (≈ 7.57 µM)	> 400 µg/mL	> 200 µg/mL	> 400 mg/L
Nc1ncnc2c1c(Cl)cn2[C@@H]1O[C@H](CO)[C@@H](O)[C@H]1O	> 1 mg/L	> 1 mg/L	> 1 mg/L	0.014 mg/L (≈ 0.0466 µM)	> 1 mg/L	> 1 mg/L	4 µg/mL	1 mg/L (≈ 3.33 µM)	> 1 mg/L	0.7 mg/L (≈ 2.33 µM)	> 1 mg/L	4 µg/mL	4 µg/mL	> 0.4 mg/L
Nc1ncnc2c1c(I)cn2[C@@H]1O[C@H](CO)[C@@H](O)[C@H]1O [IODOTUBERCIDIN]	> 0.4 mg/L	0.02 mg/L (≈ 0.051 µM)	> 0.4 mg/L	1.25 mg/L (≈ 3.19 µM)	> 0.4 mg/L	> 0.4 mg/L	1 µg/mL	> 0.4 mg/L	> 1 mg/L	> 0.4 mg/L	> 0.4 mg/L	1 µg/mL	1 µg/mL	> 0.4 mg/L
NC(=O)c1ncn([C@@H]2O[C@H](CO)[C@@H](O)[C@H]2O)n1 [RIBAVIRIN]	150 mg/L (≈ 614 µM)	> 400 mg/L	4 mg/L (≈ 16.4 µM)	3.18 mg/L (≈ 13 µM)	> 400 mg/L	70 mg/L (≈ 287 µM)	> 400 µg/mL	7 mg/L (≈ 28.7 µM)	> 400 mg/L	20 mg/L (≈ 81.9 µM)	20 mg/L (≈ 81.9 µM)	> 400 µg/mL	> 400 µg/mL	20 mg/L (≈ 81.9 µM)
NC(=O)c1cn([C@@H]2O[C@H](CO)[C@@H](O)[C@H]2O)c2ncnc(N)c12 [SANGIVAMYCIN]	0.2 mg/L (≈ 0.647 µM)	0.07 mg/L (≈ 0.226 µM)	0.04 mg/L (≈ 0.129 µM)	0.019 mg/L (≈ 0.0614 µM)	0.02 mg/L (≈ 0.0647 µM)	0.02 mg/L (≈ 0.0647 µM)	0.4 µg/mL	0.07 mg/L (≈ 0.226 µM)	0.07 mg/L (≈ 0.226 µM)	> 0.1 mg/L	0.02 mg/L (≈ 0.0647 µM)	0.4 µg/mL	> 10 µg/mL	> 0.04 mg/L
N#Cc1cn([C@@H]2O[C@H](CO)[C@@H](O)[C@H]2O)c2ncnc(N)c12 [TOYOCAMYCIN]	> 0.01 mg/L	> 0.04 mg/L	0.07 mg/L (≈ 0.24 µM)	0.006 mg/L (≈ 0.0206 µM)	> 0.01 mg/L	> 1 mg/L	0.04 µg/mL	> 0.01 mg/L	0.07 mg/L (≈ 0.24 µM)	> 0.01 mg/L	> 0.01 mg/L	> 0.4 µg/mL	> 0.04 µg/mL	> 0.01 mg/L
Nc1ncnc2c1ccn2[C@@H]1O[C@H](CO)[C@@H](O)[C@H]1O [TUBERCIDIN]	0.2 mg/L (≈ 0.751 µM)	0.07 mg/L (≈ 0.263 µM)	0.007 mg/L (≈ 0.0263 µM)	0.04 mg/L (≈ 0.15 µM)	0.2 mg/L (≈ 0.751 µM)	0.007 mg/L (≈ 0.0263 µM)	0.4 µg/mL	0.007 mg/L (≈ 0.0263 µM)	0.2 mg/L (≈ 0.751 µM)	0.07 mg/L (≈ 0.263 µM)	0.07 mg/L (≈ 0.263 µM)	0.4 µg/mL	0.4 µg/mL	0.2 mg/L (≈ 0.751 µM)
